Assay results as given in ChEMBL document CHEMBL3297702, “Improving photodynamic inactivation of bacteria in dentistry: highly effective and fast killing of oral key pathogens with novel tooth-colored type-II photosensitizers” (J Med Chem, 2014).
Activity calls are given as the source filed them. The calls are words filed in the database; no cut-off is given here.

Assays:
Enterococcus faecalis = assay: Toxicity in Enterococcus faecalis ATCC 29212 assessed as reduction of log10 CFU at 1 to 250 uM incubated for 10 secs under dark condition measured after 24 hrs by agar plating method; format: organism-based; conditions: in vivo
Outline: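 Dark controls. Overnight BHI cultures (EF, SM, AN aerobic; AA anaerobic; 37 °C) were washed into PBS at 10^7–10^8 cells/mL. They were mixed 1:1 with photosensitizer at final 0–250 µM and incubated 10 s, 7.5 min or 15 min, then kept in the dark for 20, 40 or 120 s. Tenfold dilutions were plated: EF on Mueller-Hinton agar, aerobic 24 h; SM on BHI agar, aerobic 48 h; AN on blood agar, aerobic 48 h; AA on BHI agar, anaerobic 48 h; all at 37 °C. CFU were compared with untreated controls; medians of three independent experiments in triplicate.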

Streptococcus mutans [1] = assay: Photodynamic inactivation of Streptococcus mutans ATCC 25175 assessed as reduction of log10 CFU at 1 uM incubated prior to irradiation with 50 j/cm'2 for 40 secs measured after 48 hrs by agar plating method (reference value: <1 no unit); format: functional
Streptococcus mutans [2] = assay: Photodynamic inactivation of Streptococcus mutans ATCC 25175 assessed as reduction of log10 CFU at 5 uM incubated prior to irradiation with 150 j/cm'2 for 120 secs measured after 48 hrs by agar plating method (reference value: <1 no unit); format: functional
Streptococcus mutans [3] = assay: Photodynamic inactivation of Streptococcus mutans ATCC 25175 assessed as reduction of log10 CFU at 10 uM incubated prior to irradiation with 50 j/cm'2 for 40 secs measured after 48 hrs by agar plating method (reference value: <1 no unit); format: functional
Streptococcus mutans [4] = assay: Photodynamic inactivation of Streptococcus mutans ATCC 25175 assessed as reduction of log10 CFU at 100 uM incubated prior to irradiation with 50 j/cm'2 for 40 secs measured after 48 hrs by agar plating method (reference value: <1 no unit); format: functional
Actinomyces naeslundii [5] = assay: Photodynamic inactivation of Actinomyces naeslundii T14V assessed as reduction of log10 CFU at 1 uM incubated prior to irradiation with 25 j/cm'2 for 20 secs measured after 48 hrs by agar plating method (reference value: <1 no unit); format: functional
Outline: (§1)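 A. naeslundii T14V grown overnight at 37 °C, shaken, aerobically in BHI broth. Harvested at stationary phase, resuspended in PBS to 10^7–10^8 bacteria/mL (OD600). Mixed 1:1 with PS (final 0–250 µM) or water, 10 s incubation, then blue photopolymerizer light (1260 ± 50 mW/cm2) or dark. Tenfold dilutions plated on blood agar, aerobic 37 °C 48 h, CFU counted; medians of three independent experiments in triplicate.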

Actinomyces naeslundii [6] = assay: Photodynamic inactivation of Actinomyces naeslundii T14V assessed as reduction of log10 CFU at 1 uM incubated prior to irradiation with 150 j/cm'2 for 120 secs measured after 48 hrs by agar plating method (reference value: <1 no unit); format: functional; outline: as §1
Actinomyces naeslundii [7] = assay: Photodynamic inactivation of Actinomyces naeslundii T14V assessed as reduction of log10 CFU at 5 uM incubated prior to irradiation with 50 j/cm'2 for 40 secs measured after 48 hrs by agar plating method (reference value: <1 no unit); format: functional; outline: as §1
Actinomyces naeslundii [8] = assay: Photodynamic inactivation of Actinomyces naeslundii T14V assessed as reduction of log10 CFU at 5 uM incubated prior to irradiation with 150 j/cm'2 for 120 secs measured after 48 hrs by agar plating method (reference value: <1 no unit); format: functional; outline: as §1
Actinomyces naeslundii [9] = assay: Photodynamic inactivation of Actinomyces naeslundii T14V assessed as reduction of log10 CFU at 100 uM incubated prior to irradiation with 50 j/cm'2 for 40 secs measured after 48 hrs by agar plating method (reference value: <1 no unit); format: functional; outline: as §1
[10] = system: Aggregatibacter actinomycetemcomitans; assay: Photodynamic inactivation of Aggregatibacter actinomycetemcomitans ATCC 43718 assessed as reduction of log10 CFU at 5 uM incubated prior to irradiation with 25 j/cm'2 for 20 secs measured after 48 hrs by agar plating method relative to control; format: functional, Y4
Outline: (§2)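 A. actinomycetemcomitans ATCC 43718 cultured overnight in BHI broth under anaerobic conditions, 37 °C with shaking. Stationary-phase cells were spun down, taken up in PBS to 10^7–10^8/mL, and combined 1:1 with PS (final 0–250 µM) or water. After 10 s they were irradiated at 1260 ± 50 mW/cm2 or kept dark. Serial dilutions went onto BHI agar, incubated anaerobically at 37 °C for 48 h, and CFU were scored. Results are medians from 3 experiments × triplicate versus untreated controls.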

[11] = system: Aggregatibacter actinomycetemcomitans; assay: Photodynamic inactivation of Aggregatibacter actinomycetemcomitans ATCC 43718 assessed as reduction of log10 CFU at 5 uM incubated prior to irradiation with 150 j/cm'2 for 120 secs measured after 48 hrs by agar plating method relative to control; format: functional, Y4; outline: as §2
[12] = system: Aggregatibacter actinomycetemcomitans; assay: Photodynamic inactivation of Aggregatibacter actinomycetemcomitans ATCC 43718 assessed as reduction of log10 CFU at 10 uM incubated prior to irradiation with 150 j/cm'2 for 120 secs measured after 48 hrs by agar plating method relative to control; format: functional, Y4; outline: as §2
[13] = system: Aggregatibacter actinomycetemcomitans; assay: Photodynamic inactivation of Aggregatibacter actinomycetemcomitans ATCC 43718 assessed as reduction of log10 CFU at 100 uM incubated prior to irradiation with 25 j/cm'2 for 20 secs measured after 48 hrs by agar plating method relative to control; format: functional, Y4; outline: as §2
[14] = system: Aggregatibacter actinomycetemcomitans; assay: Photodynamic inactivation of Aggregatibacter actinomycetemcomitans ATCC 43718 assessed as reduction of log10 CFU at 100 uM incubated prior to irradiation with 50 j/cm'2 for 40 secs measured after 48 hrs by agar plating method (reference value: <1 no unit); format: functional, Y4; outline: as §2
[15] = system: Aggregatibacter actinomycetemcomitans; assay: Photodynamic inactivation of Aggregatibacter actinomycetemcomitans ATCC 43718 assessed as reduction of log10 CFU at 100 uM incubated prior to irradiation with 150 j/cm'2 for 120 secs measured after 48 hrs by agar plating method relative to control; format: functional, Y4; outline: as §2
[16] = Stability of the compound in acidic medium at 60 uM at pH 2 after 5 to 30 mins by UV-vis spectra analysis; format: physicochemical; conditions: buffer, pH 2, 60 µM
Outline: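 UV-Vis absorption spectra recorded in buffer solutions at different pH values after 5 and 30 min incubation.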

Streptococcus mutans [17] = assay: Photodynamic inactivation of Streptococcus mutans ATCC 25175 assessed as reduction of log10 CFU at 1 to 250 uM preincubated for 10 secs followed by irradiation with 25 j/cm'2 for 20 secs measured after 48 hrs by agar plating method; format: functional
Streptococcus mutans [18] = assay: Photodynamic inactivation of Streptococcus mutans ATCC 25175 assessed as reduction of log10 CFU at 1 to 250 uM preincubated for 10 secs followed by irradiation with 150 j/cm'2 for 120 secs measured after 48 hrs by agar plating method; format: functional
[19] = system: Aggregatibacter actinomycetemcomitans; assay: Photodynamic inactivation of Aggregatibacter actinomycetemcomitans ATCC 43718 assessed as reduction of log10 CFU at 1 to 250 uM incubated prior to irradiation with 50 j/cm'2 for 40 secs measured after 48 hrs by agar plating method; format: functional; conditions: Y4; outline: as §2
[20] = system: Aggregatibacter actinomycetemcomitans; assay: Photodynamic inactivation of Aggregatibacter actinomycetemcomitans ATCC 43718 assessed as reduction of log10 CFU at 1 to 250 uM incubated prior to irradiation with 150 j/cm'2 for 120 secs measured after 48 hrs by agar plating method; format: functional; conditions: Y4; outline: as §2

Stability [16]	Compound	Activity (Enterococcus faecalis)	log10cfu (Streptococcus mutans [1])	log10cfu (Streptococcus mutans [2])	log10cfu (Streptococcus mutans [3])	log10cfu (Streptococcus mutans [4])	log10cfu (Actinomyces naeslundii [5])	log10cfu (Actinomyces naeslundii [6])	log10cfu (Actinomyces naeslundii [7])	log10cfu (Actinomyces naeslundii [8])	log10cfu (Actinomyces naeslundii [9])	log10cfu [10]	log10cfu [11]	log10cfu [12]	log10cfu [13]	log10cfu [14]	log10cfu [15]	Activity (Streptococcus mutans [17])	Activity (Streptococcus mutans [18])	Activity [19]	further results
–	C[N+](C)(CCO)CC1=Cc2cccc3cccc(c23)C1=O.[Cl-]	Non-toxic	<1	<3	<3	>6	<1	<1	<3	<5	> 5	<3	>6	>6	> 3	>6	>6	–	–	–	–
Stable	C[N+](C)(C)CC1=Cc2cccc3cccc(c23)C1=O.[Cl-]	Non-toxic	–	–	–	–	–	–	–	–	–	–	–	–	–	–	–	Active	Active	Active	Activity [20]: Active
Stable	O=C1C(C[n+]2ccccc2)=Cc2cccc3cccc1c23.[Cl-]	–	<1	>6	>6	>6	<1	<5	<5	> 5	> 5	<3	>6	>6	>6	>6	>6	Active	Active	Active	Activity [20]: Active
